Laboratory results: publication PMC3418399 (Molecular microbiology, 2012)
Entries after “also recorded” stand apart in the source; their conditions may differ. Read-outs that look alike come from different tables or passages of the source. Non-standard residues stand in square brackets, D forms with d.

Legend:
human red blood cells = assay: Hemolysis; format: cell-based; conditions: for lysis of red blood cells: ≤100 μM
[1] = system: human epithelial (HEp2) cells; assay: Toxicity for cultured human epithelial cells; format: cell-based
Pma1p ATPase = biological target: T1, Pma1p ATPase (Saccharomyces cerevisiae, UniProt P05030); assay: Pma1p ATPase assay; format: biochemical; conditions: read-out: IC50 Pma1p ATPase; pH 7.0, 10 μM oligomycin
T1 sequence (P05030 1-918): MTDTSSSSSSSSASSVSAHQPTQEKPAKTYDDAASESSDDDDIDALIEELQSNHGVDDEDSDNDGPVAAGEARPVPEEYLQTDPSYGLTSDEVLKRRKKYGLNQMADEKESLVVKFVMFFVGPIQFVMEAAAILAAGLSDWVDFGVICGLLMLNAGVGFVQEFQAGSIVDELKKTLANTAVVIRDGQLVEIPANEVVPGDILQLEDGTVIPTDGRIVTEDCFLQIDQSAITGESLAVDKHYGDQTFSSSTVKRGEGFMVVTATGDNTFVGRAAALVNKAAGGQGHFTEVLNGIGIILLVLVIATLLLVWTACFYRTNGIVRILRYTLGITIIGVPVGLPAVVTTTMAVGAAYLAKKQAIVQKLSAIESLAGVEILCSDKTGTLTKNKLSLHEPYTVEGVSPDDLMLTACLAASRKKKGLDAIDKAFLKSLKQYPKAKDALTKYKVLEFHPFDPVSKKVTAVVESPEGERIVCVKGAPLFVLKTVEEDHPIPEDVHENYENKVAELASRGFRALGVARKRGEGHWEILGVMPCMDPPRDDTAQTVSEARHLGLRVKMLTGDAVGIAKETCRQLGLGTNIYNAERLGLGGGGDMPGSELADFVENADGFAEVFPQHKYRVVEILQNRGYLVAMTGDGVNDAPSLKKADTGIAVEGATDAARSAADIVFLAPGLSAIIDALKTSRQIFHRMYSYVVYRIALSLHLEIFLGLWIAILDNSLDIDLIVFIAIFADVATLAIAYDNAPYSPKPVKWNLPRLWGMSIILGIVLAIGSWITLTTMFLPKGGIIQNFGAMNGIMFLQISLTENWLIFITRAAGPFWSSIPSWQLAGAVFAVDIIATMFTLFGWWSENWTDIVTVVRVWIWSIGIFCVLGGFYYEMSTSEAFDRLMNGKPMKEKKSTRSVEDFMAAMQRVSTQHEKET

[2] = system: AD/CDR1 (Wild type CaCdr1p; AD/CaCDR1B); assay: Agarose diffusion FLC chemosensitization assay; format: cell-based, Saccharomyces cerevisiae; conditions: for chemosensitization of cells overexpressing CaCdr1p to FLC: ~6 nmole/disk, FLC 40 μg ml^−1
[3] = system: S. cerevisiae AD/CaCDR1 variants; assay: Spontaneous variants resistant to FLC chemosensitization; format: cell-based, Saccharomyces cerevisiae
[4] = biological target: T2, CaCdr1p-mediated rhodamine 6G efflux in AD/CaCDR1 cells (Candida albicans, UniProt P43071); assay: Glucose-dependent rhodamine 6G efflux in whole cells; format: cell-based
T2 sequence (P43071 whole entry): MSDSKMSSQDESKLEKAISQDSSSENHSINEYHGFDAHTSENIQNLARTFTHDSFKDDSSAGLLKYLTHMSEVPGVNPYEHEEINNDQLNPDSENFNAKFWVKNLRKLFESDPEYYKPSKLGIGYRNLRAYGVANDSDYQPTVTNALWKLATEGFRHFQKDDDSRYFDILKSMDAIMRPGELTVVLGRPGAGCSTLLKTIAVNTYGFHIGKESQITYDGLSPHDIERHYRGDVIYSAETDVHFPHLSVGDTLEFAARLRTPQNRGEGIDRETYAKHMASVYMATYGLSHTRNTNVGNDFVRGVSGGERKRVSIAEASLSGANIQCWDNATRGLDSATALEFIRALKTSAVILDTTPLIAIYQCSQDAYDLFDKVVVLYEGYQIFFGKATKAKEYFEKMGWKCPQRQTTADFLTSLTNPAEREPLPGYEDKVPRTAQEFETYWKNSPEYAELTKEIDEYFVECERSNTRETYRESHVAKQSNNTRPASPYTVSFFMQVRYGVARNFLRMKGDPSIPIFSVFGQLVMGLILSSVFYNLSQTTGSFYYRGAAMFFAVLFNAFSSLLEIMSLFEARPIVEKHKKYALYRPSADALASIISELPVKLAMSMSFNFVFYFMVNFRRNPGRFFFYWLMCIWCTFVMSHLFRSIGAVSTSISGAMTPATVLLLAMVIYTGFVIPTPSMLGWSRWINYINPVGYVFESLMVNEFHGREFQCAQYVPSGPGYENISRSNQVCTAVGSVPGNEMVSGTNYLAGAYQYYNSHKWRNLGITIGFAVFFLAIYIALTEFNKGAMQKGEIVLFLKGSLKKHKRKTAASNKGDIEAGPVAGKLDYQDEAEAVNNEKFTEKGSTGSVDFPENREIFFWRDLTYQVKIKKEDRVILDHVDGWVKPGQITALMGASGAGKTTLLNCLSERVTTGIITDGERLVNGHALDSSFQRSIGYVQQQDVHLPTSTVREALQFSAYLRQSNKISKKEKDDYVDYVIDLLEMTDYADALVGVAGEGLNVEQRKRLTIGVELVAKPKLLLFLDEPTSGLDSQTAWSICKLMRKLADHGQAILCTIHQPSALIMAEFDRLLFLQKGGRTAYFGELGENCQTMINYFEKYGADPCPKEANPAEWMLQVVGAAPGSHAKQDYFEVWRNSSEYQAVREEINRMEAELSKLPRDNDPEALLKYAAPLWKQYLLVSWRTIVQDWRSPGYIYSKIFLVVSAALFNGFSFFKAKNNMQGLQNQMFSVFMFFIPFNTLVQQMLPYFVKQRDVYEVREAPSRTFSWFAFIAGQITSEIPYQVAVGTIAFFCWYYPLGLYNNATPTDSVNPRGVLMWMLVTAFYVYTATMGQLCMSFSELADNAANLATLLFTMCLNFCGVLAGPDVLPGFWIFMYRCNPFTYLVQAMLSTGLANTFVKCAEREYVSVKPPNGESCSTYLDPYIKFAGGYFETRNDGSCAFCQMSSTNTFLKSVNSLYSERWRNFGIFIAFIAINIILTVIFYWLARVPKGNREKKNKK

Cdr1p ATPase = Cdr1p ATPase (Candida albicans, UniProt P43071); assay: CaCdr1p ATPase inhibition assay; format: biochemical
Chain of Cdr1p ATPase (P43071 whole entry): as above

AD/pABC3 (Control) [5] = assay: MIC, liquid microdilution; format: cell-based, Saccharomyces cerevisiae; conditions: AD/pABC3, Control; RC21 and rhodamines; CSM pH 7.0, 30°C, 48 h
[6] = system: AD/CDR1 (Wild type CaCdr1p); assay: MIC, liquid microdilution; format: cell-based, Saccharomyces cerevisiae; conditions: AD/CDR1, Wild type; RC21 and rhodamines; CSM pH 7.0, 30°C, 48 h
EL1/TM2 (CaCdr1p G547R) = assay: MIC, liquid microdilution; format: cell-based, Saccharomyces cerevisiae; conditions: EL1/TM2, G547R; RC21 and rhodamines; CSM pH 7.0, 30°C, 48 h
EL3 (CaCdr1p Q714K) = assay: MIC, liquid microdilution; format: cell-based, Saccharomyces cerevisiae; conditions: EL3, Q714K; RC21 and rhodamines; CSM pH 7.0, 30°C, 48 h
EL4-1 (CaCdr1p Q1226K) = assay: MIC, liquid microdilution; format: cell-based, Saccharomyces cerevisiae; conditions: EL4-1, Q1226K; RC21 and rhodamines; CSM pH 7.0, 30°C, 48 h
EL4-2 (CaCdr1p Q1226R) = assay: MIC, liquid microdilution; format: cell-based, Saccharomyces cerevisiae; conditions: EL4-2, Q1226R; RC21 and rhodamines; CSM pH 7.0, 30°C, 48 h
EL6 (CaCdr1p Q1445R) = assay: MIC, liquid microdilution; format: cell-based, Saccharomyces cerevisiae; conditions: EL6, Q1445R; RC21 and rhodamines; CSM pH 7.0, 30°C, 48 h
TM5 (CaCdr1p V674F) = assay: MIC, liquid microdilution; format: cell-based, Saccharomyces cerevisiae; conditions: TM5, V674F; RC21 and rhodamines; CSM pH 7.0, 30°C, 48 h
AD/pABC3 (Control) [7] = assay: Agarose diffusion FLC chemosensitization assay; format: cell-based, Saccharomyces cerevisiae; conditions: presence or absence of FLC at 1/4 MIC
[8] = system: AD/pABC3 or AD/CaCDR1 cells; assay: Rhodamine 6G uptake in de-energised cells; format: cell-based, Saccharomyces cerevisiae; conditions: concentrations <20 μM
Procedure, shortened: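 Host S. cerevisiae and Cdr1p-expressing cells were harvested at log phase, washed, and suspended in 50 mM HEPES-NaOH pH 7.0. They were de-energised with 5 mM 2-deoxyglucose (30 °C, 30 min), then given 15 μM R6G ± test peptide at OD600 1.0. Samples taken at time intervals were boiled 10 min in SDS/mercaptoethanol/Tris pH 6.8 lysis buffer. Released R6G was quantified fluorimetrically against a standard curve in lysis buffer.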

C. albicans strain CIA4 = assay: Agarose diffusion / checkerboard FLC chemosensitization; format: cell-based, Candida albicans; conditions: FLC-susceptible strain CIA4; 7.5 nmole RC21
Procedure, shortened: (§1)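 Agarose diffusion on C. albicans clinical isolates. Base CSM-ura with FLC at the indicated concentration was solidified with 0.6% agarose. Cells were layered over it in CSM-ura overlay (0.4% agarose plus FLC). Crude, non-HPLC-purified test peptide (7.5 nmole) was dried on a paper disk at 37 °C for 1-2 h and placed on the overlay. Plates were incubated at 30 °C for 48 h, and inhibition-zone diameters were compared with and without FLC.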

[9] = system: C. albicans strain MML33 (deleted of both copies of CDR1); assay: as above; format: cell-based, Candida albicans; conditions: 7.5 nmole RC21
Procedure, shortened: as §1

[10] = biological target: T2, CaCdr1p-mediated rhodamine 6G efflux in AD/CaCDR1 cells; conditions: 1.25 μM; S. cerevisiae strain overexpressing CaCdr1p; ref Holmes et al., 2008; cited from earlier work
CaCdr2p = conditions: 1.25 μM; strain overexpressing CaCdr2p; ref Holmes et al., 2008; cited from earlier work
C. albicans MML611 = conditions: 0.62 μM; FLC-resistant MML611; ref Holmes et al., 2008; cited from earlier work
C. albicans MML610 = conditions: 0.62 μM; FLC-susceptible parental strain MML610; ref Holmes et al., 2008; cited from earlier work

Q: For `C[C@@H]1[C@H](O)[C@@H](C)/C=C/C=C/C=C/C=C/C=C/C=C/C=C/[C@H](O[C@@H]2O[C@H](C)[C@@H](O)[C@H](N)[C@@H]2O)C[C@@H]2O[C@](O)(C[C@@H](O)C[C@@H](O)[C@H](O)CC[C@@H](O)C[C@@H](O)CC(=O)O[C@H]1C)C[C@H](O)[C@H]2C(=O)O` [Amphotericin B], which “concentration causing complete lysis of red blood cells” value (human red blood cells; human) is on record?
A: Its value is 3 µM.

Q: What about the “concentration rendering human epithelial cells inviable” value ([1]; human) of the same compound?
A: Its value is 15 µM.

Q: Which IC50 (Pma1p ATPase) does the source give for “RC21v2: HPLC-purified RC21 derivative with a single Mtr group attached to one of its three C-terminal arginine residues (FFKWQRRR)” here?
A: The IC50 was 5 µM.

Q: What about the “chemosensitization of yeast over-expressing CaCdr1p to FLC” value ([2]; ~5.5 nmol per disk, agarose diffusion) of the same compound?
A: Its value is “chemosensitized”.

Q: And the “chemosensitization of cells overexpressing CaCdr1p to FLC” value ([2]; agarose diffusion)?
A: Its value is “chemosensitized”.

Q: And the “Resistance to FLC chemosensitization” value ([3]; variant R1, Q714K, External loop 3)?
A: Its value is “High”.

Q: What about the “Resistance to FLC chemosensitization” value ([3]; variant R2, Q1445K, External loop 6) of the same compound?
A: Its value is “High”.

Q: And the “Resistance to FLC chemosensitization” value ([3]; variant R3, Q1226K, External loop 4)?
A: Its value is “High”.

Q: What about the “Resistance to FLC chemosensitization” value ([3]; variant R4, Q1226K, External loop 4) of the same compound?
A: The value was “High”.

Q: What about the “inhibition of glucose-dependent R6G efflux” value ([4]; 1.25 μM, after 5 minutes of preincubation) of the same compound?
A: The value was “fully inhibited”.

Q: And the “lysis of red blood cells” value (human red blood cells)?
A: Its value is “did not lyse; also recorded: did not hemolyse”.

Q: What about the “effect on growth or viability of a human epithelial cell line” value ([1]; 100 μM (≤100 μM in Fig. 7 legend)) of the same compound?
A: Its value is “did not affect; also recorded: did not kill”.

Q: For D-NH2-FFKW(Mtr)QRRR-CONH2 [RC21v1], which “chemosensitization of CaCdr1p-dependent FLC resistance” value ([2]; agarose diffusion assays, amount not stated (partly data not shown)) is on record?
A: The value was “ineffective”.

Q: What about the “chemosensitization of cells overexpressing CaCdr1p to FLC” value ([2]; agarose diffusion) of the same compound?
A: Its value is “inactive”.

Q: And the “concentration required to obtain a significant effect on R6G efflux” value ([4]; effect independent of glucose, non-specific membrane permeabilization)?
A: The value was “At least 40 μM”.

Q: With “D-NH2-FFKWQRRR-CONH2 + Mtr (H-[dF][dF][dK][dW][dQ][dR][dR][dR]-NH2; also: + Mtr, position not given here) [RC21]” as the compound, how does the “increase in potency against CaCdr1p ATPase activity during deconvolution” value (Cdr1p ATPase; IC50 = 20 → 1.3 μM) read?
A: Its value is 16 fold.

Q: And the “mode of inhibition of CaCdr1p ATPase” value (Cdr1p ATPase; preincubation of membranes with ATP)?
A: The value was “not a competitive inhibitor”.

Q: What about the IC50 (Pma1p ATPase) of the same compound?
A: Its IC50 is 5 µM.

Q: What about the MIC (AD/pABC3 (Control) [5]) of the same compound?
A: The MIC was >20 µM.

Q: And the MIC [6]?
A: The MIC was 20 µM.

Q: What about the MIC (EL1/TM2 (CaCdr1p G547R)) of the same compound?
A: Its MIC is 20 µM.

Q: What about the MIC (EL3 (CaCdr1p Q714K)) of the same compound?
A: Its MIC is 20 µM.

Q: And the MIC (EL4-1 (CaCdr1p Q1226K))?
A: The MIC was 20 µM.

Q: What about the MIC (EL4-2 (CaCdr1p Q1226R)) of the same compound?
A: The MIC was 20 µM.

Q: What about the MIC (EL6 (CaCdr1p Q1445R)) of the same compound?
A: The MIC was 20 µM.

Q: And the MIC (TM5 (CaCdr1p V674F))?
A: The MIC was 20 µM.

Q: And the “effect on growth of strain AD/pABC3” value (AD/pABC3 (Control) [7])?
A: The value was “no effect”.

Q: And the “inhibition of FLC resistance mediated by over-expression in S. cerevisiae of CaCdr1p” value ([2]; crude RC21 6 nmole/disk, FLC at 1/4 MIC)?
A: Its value is “inhibited FLC resistance”.

Q: And the “Resistance to FLC chemosensitization” value ([3]; variant C1, Q1226K, External loop 4)?
A: The value was “High”.

Q: What about the “Resistance to FLC chemosensitization” value ([3]; variant C2, G547R, TMD1, TMS2) of the same compound?
A: Its value is “High”.

Q: What about the “Resistance to FLC chemosensitization” value ([3]; variant E1, V674F, TMD1, TMS5) of the same compound?
A: The value was “Moderate”.

Q: And the “Resistance to FLC chemosensitization” value ([3]; variant E2, V674F, TMD1, TMS5)?
A: The value was “Moderate”.

Q: And the “Resistance to FLC chemosensitization” value ([3]; variant F1, Q1226K, External loop 4)?
A: Its value is “High”.

Q: What about the “Resistance to FLC chemosensitization” value ([3]; variant F2, Q1226K, External loop 4) of the same compound?
A: The value was “High”.

Q: And the “Resistance to FLC chemosensitization” value ([3]; variant F3, Q714K, External loop 3)?
A: The value was “High”.

Q: What about the “Resistance to FLC chemosensitization” value ([3]; variant HE2, Q1226R, External loop 4) of the same compound?
A: Its value is “High”.

Q: What about the “effect on the rate of uptake of R6G” value [8] of the same compound?
A: The value was “no significant effect”.

Q: What about the “lysis of red blood cells” value (human red blood cells) of the same compound?
A: Its value is “did not lyse; also recorded: did not hemolyse”.

Q: And the “effect on FLC susceptibility” value (C. albicans strain CIA4)?
A: The value was “conferred increased FLC susceptibility”.

Q: What about the “effect on FLC susceptibility” value [9] of the same compound?
A: The value was “minor effect”.

Q: What about the “inhibition of glucose-dependent R6G efflux” value [10] of the same compound?
A: The value was 90%.

Q: What about the “effect on glucose-dependent R6G efflux” value (CaCdr2p) of the same compound?
A: The value was “no effect”.

Q: And the “inhibition of glucose-dependent R6G efflux” value (C. albicans MML611)?
A: The value was 90%.

Q: What about the “inhibition of glucose-dependent R6G efflux” value (C. albicans MML610) of the same compound?
A: The value was “detectably inhibited”.
